These results are taken from ChEMBL document CHEMBL4706506 (Eur J Med Chem, 2020).

Active and inactive are the calls of the source. The rule behind the calls is not given here.

For one series, the system named is HeLa. Put plainly: Antiproliferative activity against human HeLa cells assessed as inhibition of cell proliferation measured after 48 hrs by CCK-8 assay. It is filed as functional, cell-based. In a few lines: (§1)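 RPMI-1640 with 10% FBS, 37 °C, 5% CO2. Cells seeded at 1-3 × 10^4/well and exposed to 0.00098–64 μM (nine 4-fold steps) or 0.1% DMSO vehicle for 48 h. CCK-8 then added for 4 h; absorbance read at 450 nm. IC50 taken from dose–response curves; mean ± SD of three independent experiments.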

Series [1] deals with MCF7. Put plainly: Antiproliferative activity against human MCF7 cells assessed as inhibition of cell proliferation measured after 48 hrs by CCK-8 assay. It is filed as functional, cell-based. Particulars: MCF7, 48 h. (Formazan colour is commonly taken as a measure of viable cells.)
In the next series the test system is A549. Put plainly: Antiproliferative activity against human A549 cells assessed as inhibition of cell proliferation measured after 48 hrs by CCK-8 assay. It is filed as functional, cell-based. Particulars: A549, 48 h. In a few lines:
as §1

The test system of another series is HCT-116. Put plainly: Antiproliferative activity against human HCT-116 cells assessed as inhibition of cell proliferation measured after 48 hrs by CCK-8 assay. In kind it is functional, cell-based. Particulars: HCT-116, 48 h. A digest of the protocol: as §1
The subject of series [2] is B16-F0. Description: Antiproliferative activity against mouse B16-F0 cells assessed as inhibition of cell proliferation measured after 48 hrs by CCK-8 assay. It is filed as functional, cell-based. Particulars: B16F0, 48 h. In a few lines: as §1
Series [3] is described as follows: Inhibition of pig brain tubulin polymerization measured by light scattering based spectrophotometer method. In kind it is tissue-based, Sus scrofa. In a few lines: (§2)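 Porcine brain tubulin purified by three assembly/disassembly cycles and phosphocellulose chromatography. Mixed with graded compound concentrations in PEM (100 mM PIPES, 1 mM EGTA, 1 mM MgCl2) with 1 mM GTP and 5% glycerol. Polymerization followed at 37 °C by light scattering at 340 nm; variants ran at 30 °C, or with 5 min preincubation before GTP addition. IC50 reported.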

A short description of series [4]: Binding affinity to pig brain tubulin at 30 degree C without preincubation. It is filed as tissue-based, Sus scrofa. A digest of the protocol: as §2
A short description of series [5]: Binding affinity to pig brain tubulin at 37 degree C without preincubation. In kind it is tissue-based, Sus scrofa. A digest of the protocol: as §2
Series [6] in a line: Binding affinity to pig brain tubulin at 37 degree C preincubated for 5 mins. It is filed as tissue-based, Sus scrofa. A digest of the protocol:
as §2

Series [7] concerns MCF7. Description: Induction of cell cycle arrest in human MCF7 cells assessed as accumulation of cells at G2/M phase measured after 48 hrs by FACS Calibur flow cytometry in relative to control. In kind it is functional, cell-based. A digest of the protocol:
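MCF-7 cells plated for 24 h, then exposed to compound (5 or 10 nM; DMSO control) for 48 h. Fixed in 70% ethanol at 4 °C for 12 h, then RNase A and propidium iodide staining for 30 min. DNA content measured by flow cytometry.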

Series [8] is described as follows: Metabolic stability in human liver microsomes assessed as half life in presence of NADPH at 0.5 uM measured after 4 hrs by LC/MS method. In kind it is ADME, Microsome. Background: Liver microsomes are a subcellular fraction often used to study metabolism.
The nature of series [9]: Metabolic stability in mouse liver microsomes assessed as half life in presence of NADPH at 0.5 uM measured after 4 hrs by LC/MS method. It is filed as ADME, Microsome.
Series [10] relates to B16-F0. Description: Induction of microtubule destabilization in mouse B16-F0 cells assessed as short and wrapped structure at 160 nM measured after 6 hrs by DAPI staining based immunofluorescent assay relative to control. In kind it is cell-based.
In series [11] the test system is B16-F0. Put plainly: Stabilization of microtubules in mouse B16-F0 cells at 40 nM measured after 6 hrs by DAPI staining based Immunofluorescent assay relative to control. In kind it is cell-based. In a few lines: (§3)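 Fixed in 4% paraformaldehyde, permeabilized with 0.5% Triton X-100 for 15 min, goat serum blocked. Anti-tubulin antibody 2 h at 4 °C, then fluorescent secondary antibody and DAPI nuclear counterstain. Imaged by confocal microscopy.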

Series [12] concerns B16-F0. Put plainly: Antitumour activity against mouse B16-F0 cells transplanted in C57/BL mouse assessed as decrease in tumour weight at 10 mg/kg, ip measured after 16 days in relative to control. In kind it is functional. Particulars: time 16 day. More on the design: scale not given: the % may be the effect or the level left.
Series [13] has as its system B16-F0. Description: Antitumour activity against mouse B16-F0 cells transplanted in C57/BL mouse assessed as decrease in tumour volume at 10 mg/kg, ip measured after 16 days in relative to control. In kind it is functional. More on the design: scale not given: the % may be the effect or the level left. Particulars: time 16 day.
Series [14] in a line: Toxicity in C57/BL mouse […] with mouse B16-F0 cells assessed as body weight loss at 10 to 20 mg/kg, ip measured after 16 days in relative to control. In kind it is organism-based. Particulars: in vivo, 384 h, dose 10-20 mg/kg, time 16 day.
The nature of series [15]: Toxicity in C57/BL mouse […] with mouse B16-F0 cells assessed as liver histology at 10 to 20 mg/kg, ip measured after 16 days by H and E staining method in relative to control. In kind it is organism-based. Particulars: in vivo, 384 h, dose 10-20 mg/kg, time 16 day.
The test system of series [16] is MCF7. Description: Inhibition of cell migration in human MCF7 cells measured after 24 hrs by phase contrast microscopy based wound healing assay relative to control. It is filed as functional. Particulars: dose 10-40 nM. A digest of the protocol: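 Confluent MCF-7 monolayers, grown 24 h, scratched with a pipette tip and washed with PBS. Medium with 0, 10, 20 or 40 nM compound added. Wounds photographed by phase contrast at 0 and 24 h; migration distance measured manually.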

For series [17], the system named is B16-F0. Description: Inhibition of tubulin polymerization in mouse B16-F0 cells at 160 nM measured after 6 hrs by DAPI staining based immunofluorescent assay relative to control. It is filed as cell-based. Particulars: dose 40.0 nM, in the assay text read “at 40 nM” for “at 160 nM”. In a few lines:
as §3

Series [18] deals with B16-F0. Description: Inhibition of tubulin polymerization in mouse B16-F0 cells at 40 nM measured after 6 hrs by DAPI staining based immunofluorescent assay relative to control. In kind it is cell-based. A digest of the protocol: as §3
The test system of series [19] is B16-F0. Put plainly: Antitumour activity against mouse B16-F0 cells transplanted in C57/BL mouse assessed as decrease in tumour weight at 20 mg/kg, ip measured after 16 days in relative to control. Also noted: scale not given: the % may be the effect or the level left. In kind it is functional. Particulars: time 16 day.
The test system of series [20] is B16-F0. Put plainly: Antitumour activity against mouse B16-F0 cells transplanted in C57/BL mouse assessed as decrease in tumour volume at 20 mg/kg, ip measured after 16 days in relative to control. Also noted: scale not given: the % may be the effect or the level left. Particulars: time 16 day. In kind it is functional.
Series [21] in a line: Toxicity in C57/BL mouse […] with mouse B16-F0 cells assessed as kidney histology at 10 to 20 mg/kg, ip measured after 16 days by H and E staining method in relative to control. It is filed as organism-based. Particulars: in vivo, 384 h, dose 10-20 mg/kg, time 16 day.
Series [22] concerns B16-F0. Description: Induction of microtubule destabilization in mouse B16-F0 cells assessed as short and wrapped structure at 40 nM measured after 6 hrs by DAPI staining based immunofluorescent assay relative to control. In kind it is cell-based. In a few lines:
as §3

As usually defined, the IC50 is the concentration that inhibits the measured activity by half. The term half-life denotes the time in which the quantity being followed falls by half.

For `COc1cc(-c2ccnc3cc(-c4ccc5c(ccn5C)c4)nn23)cc(OC)c1OC`, the concentration for half-maximal inhibition (IC50) in the series with HeLa is 19 nM; in the series on MCF7 [1] it was 3 nM; in the series with A549, 15 nM; in the series with HCT-116, 39 nM; in the series with B16-F0 [2] it was 48 nM; in series [3] it was 6700 nM. Also, the results for the IC50 in series [4], in [5] and in series [6] were 6400 nM, 6700 nM and 5700 nM, respectively. Besides, the result in the series on MCF7 [7] was Active. Moreover, the half-life at 0.5 µM in series [8] is 20 min; in [9], 7 min.
As for `COc1cc2c(c(OC)c1OC)-c1ccc(OC)c(=O)cc1[C@@H](NC(C)=O)CC2` [COLCHICINE], the half-maximal inhibitory concentration (IC50) in the series on HeLa amounted to 81 nM; with MCF7 [1] it was 18 nM; in the series with A549, 107 nM; in the series on HCT-116 it was 42 nM; in the series with B16-F0 [2], 87 nM. Besides, the result in the series with B16-F0 [10] was Active.
Regarding `CC(=O)O[C@H]1C(=O)[C@@]2(C)[C@H]([C@H](OC(=O)c3ccccc3)[C@]3(O)C[C@H](OC(=O)[C@H](O)[C@@H](NC(=O)c4ccccc4)c4ccccc4)C(C)=C1C3(C)C)[C@]1(OC(C)=O)CO[C@@H]1C[C@@H]2O` [PACLITAXEL], the IC50 stood at 41 nM in the series on HeLa and 21 nM in the series on B16-F0 [2]. The outcome in the series with B16-F0 [11] was Active. In addition, the Activity with B16-F0 [12] is recorded as 60.4%; in the series on B16-F0 [13], 63.8%; in series [14], “Non-Toxic”; in [15], “Non-Toxic”.
Take `COc1cc(-c2ccnc3cc(-c4ccc(C)cc4)nn23)cc(OC)c1OC`: the IC50 with HeLa turned out to be 21 nM; in the series with MCF7 [1] it was 47 nM; in the series on A549, 3 nM; in the series with HCT-116 it was 48 nM; in the series with B16-F0 [2], 21 nM; in series [3], 2100 nM. Also, the IC50 amounted to 2100 nM in series [4], 2100 nM in series [5] and 1600 nM in series [6]. Moreover, the outcome in the series on MCF7 [7] and with B16-F0 [22] was Active. In addition, the inhibition result in the series on MCF7 [16], in the series on B16-F0 [17] and with B16-F0 [18] was “Active” each time. In addition, the half-life at 0.5 µM in series [8] came out at 125 min; in series [9], 120 min. Further, the Activity in the series with B16-F0 [12] is on record as 38.6%; with B16-F0 [19] it was 74.5%; in the series on B16-F0 [13], 40.1%; with B16-F0 [20], 77.4%; in [14], “Non-Toxic”; in [21], “Non-Toxic”. Besides, the Activity entry in series [15] is “Non-Toxic”.
As to `CCn1c2ccccc2c2cc(-c3cc4nccc(-c5cc(OC)c(OC)c(OC)c5)n4n3)ccc21`, the IC50 in the series on HeLa worked out at 160 nM; with MCF7 [1], 242 nM; in the series with A549 it was 643 nM; in the series on HCT-116 it was 1530 nM; in the series with B16-F0 [2], 1800 nM.
Regarding `COc1cc(-c2ccnc3cc(-c4ccc(C)c(C)c4)nn23)cc(OC)c1OC`, the 50% inhibitory concentration (IC50) was 241 nM in the series on HeLa; 26 nM in the series on MCF7 [1]; 272 nM with A549; 261 nM with HCT-116; 391 nM in the series with B16-F0 [2].
As to `COc1cc(C(=O)c2csc(-c3ccccc3)n2)cc(OC)c1OC`, the half-life at 0.5 µM in [8] was 17 min; in [9], below 5 min.
For `COc1cc(-c2ccnc3cc(-c4ccccc4)nn23)cc(OC)c1OC`, the IC50 with HeLa is 458 nM; with MCF7 [1], 254 nM; with A549, 208 nM; in the series with HCT-116, 3880 nM; in the series with B16-F0 [2], 4730 nM.
The matching figures for `COc1cc(-c2cc3nccc(-c4c[nH]c5ccccc45)n3n2)cc(OC)c1OC`: above 10000 nM, above 10000 nM, above 10000 nM, above 10000 nM and above 10000 nM.
As to `COc1cc(-c2ccnc3cc(-c4ccc(CO)cc4)nn23)cc(OC)c1OC`, the IC50 with HeLa came out at 456 nM; in the series on MCF7 [1], 1070 nM; in the series on A549, 1100 nM; in the series with HCT-116, 861 nM; in the series on B16-F0 [2], 1090 nM.
